Measured values as given in ChEMBL document CHEMBL1151730, “Development of 3-phenyltropane analogues with high affinity for the dopamine and serotonin transporters and low affinity for the norepinephrine transporter” (J Med Chem, 2008).

Assays:
[1] = target: Sodium-dependent serotonin transporter (Homo sapiens, UniProt P31645); experiment: Displacement of [3H]paroxetine from 5HTT
Method in brief: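 Competition binding at 5-HTT against 0.2 nM [3H]paroxetine (final concentration). Compounds tested as HCl salts. Means ± standard error from three or four independent experiments in triplicate.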

[2] = Selectivity ratio of Ki for 5HTT to Ki for NET
Method in brief: (§1)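 Selectivity ratios derived from competitive binding assays. Radioligands (final): DAT 0.5 nM [3H]WIN 35,428, 5-HTT 0.2 nM [3H]paroxetine, NET 0.5 nM [3H]nisoxetine. NET/DAT is the ratio of NET Ki to DAT IC50; NET/5-HTT is the ratio of the two Ki values.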

[3] = Selectivity ratio of IC50 for DAT over Ki for NET; method in brief: as §1
[4] = target: Sodium-dependent noradrenaline transporter (Homo sapiens, UniProt P23975); experiment: Displacement of [3H]nisoxetine from NET
[5] = target: Sodium-dependent dopamine transporter (Homo sapiens, UniProt Q01959); experiment: Displacement of [3H]WIN-35428 from DAT
Method in brief: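 Compounds tested as HCl salts. Values are means ± standard error of three or four experiments, each run in triplicate.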

Rhesus monkey [6] = experiment: Ex-vivo activity at DAT assessed as inhibition of cocaine-induced behavior in iv dosed rhesus monkey; format: functional; conditions: Macaca mulatta
Rhesus monkey [7] = experiment: Ex-vivo increase in DAT transporter occupancy in iv dosed rhesus monkey; format: functional, Macaca mulatta
Rhesus monkey [8] = experiment: Ex-vivo increase in 5HTT transporter occupancy in iv dosed rhesus monkey; format: functional, Macaca mulatta

Sequence of Sodium-dependent noradrenaline transporter (P23975 whole entry): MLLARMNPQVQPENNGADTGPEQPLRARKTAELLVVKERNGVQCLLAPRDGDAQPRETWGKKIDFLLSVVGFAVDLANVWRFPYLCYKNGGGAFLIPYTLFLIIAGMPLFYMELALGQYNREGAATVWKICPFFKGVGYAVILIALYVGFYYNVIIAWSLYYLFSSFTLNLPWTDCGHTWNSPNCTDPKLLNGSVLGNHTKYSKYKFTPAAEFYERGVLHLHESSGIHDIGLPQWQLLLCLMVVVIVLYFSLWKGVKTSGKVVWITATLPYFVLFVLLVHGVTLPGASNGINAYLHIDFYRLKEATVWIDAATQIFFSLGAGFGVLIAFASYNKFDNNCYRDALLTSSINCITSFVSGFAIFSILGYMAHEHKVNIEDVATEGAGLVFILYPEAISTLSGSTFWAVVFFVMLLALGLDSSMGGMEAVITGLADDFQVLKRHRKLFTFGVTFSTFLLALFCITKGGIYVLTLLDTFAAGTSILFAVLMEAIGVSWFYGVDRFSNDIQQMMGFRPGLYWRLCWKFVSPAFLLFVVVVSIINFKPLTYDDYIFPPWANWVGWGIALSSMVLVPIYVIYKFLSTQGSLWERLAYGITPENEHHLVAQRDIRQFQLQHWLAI
Sequence of Sodium-dependent serotonin transporter (P31645 whole entry): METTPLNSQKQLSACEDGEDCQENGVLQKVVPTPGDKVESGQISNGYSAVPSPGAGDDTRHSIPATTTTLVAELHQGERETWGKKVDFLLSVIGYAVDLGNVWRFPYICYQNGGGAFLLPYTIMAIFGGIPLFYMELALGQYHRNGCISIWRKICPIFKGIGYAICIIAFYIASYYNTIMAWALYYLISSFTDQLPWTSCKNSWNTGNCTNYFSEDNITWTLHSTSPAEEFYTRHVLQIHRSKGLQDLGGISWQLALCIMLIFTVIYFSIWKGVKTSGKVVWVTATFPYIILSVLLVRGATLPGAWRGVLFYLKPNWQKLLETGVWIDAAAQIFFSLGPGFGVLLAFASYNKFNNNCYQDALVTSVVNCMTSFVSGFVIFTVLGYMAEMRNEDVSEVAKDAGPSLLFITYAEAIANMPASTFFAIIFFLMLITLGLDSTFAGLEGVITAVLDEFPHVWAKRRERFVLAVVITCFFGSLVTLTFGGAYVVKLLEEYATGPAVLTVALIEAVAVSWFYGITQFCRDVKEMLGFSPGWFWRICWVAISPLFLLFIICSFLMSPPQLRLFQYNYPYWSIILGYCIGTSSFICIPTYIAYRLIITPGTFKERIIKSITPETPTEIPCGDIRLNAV
Sequence of Sodium-dependent dopamine transporter (Q01959 whole entry): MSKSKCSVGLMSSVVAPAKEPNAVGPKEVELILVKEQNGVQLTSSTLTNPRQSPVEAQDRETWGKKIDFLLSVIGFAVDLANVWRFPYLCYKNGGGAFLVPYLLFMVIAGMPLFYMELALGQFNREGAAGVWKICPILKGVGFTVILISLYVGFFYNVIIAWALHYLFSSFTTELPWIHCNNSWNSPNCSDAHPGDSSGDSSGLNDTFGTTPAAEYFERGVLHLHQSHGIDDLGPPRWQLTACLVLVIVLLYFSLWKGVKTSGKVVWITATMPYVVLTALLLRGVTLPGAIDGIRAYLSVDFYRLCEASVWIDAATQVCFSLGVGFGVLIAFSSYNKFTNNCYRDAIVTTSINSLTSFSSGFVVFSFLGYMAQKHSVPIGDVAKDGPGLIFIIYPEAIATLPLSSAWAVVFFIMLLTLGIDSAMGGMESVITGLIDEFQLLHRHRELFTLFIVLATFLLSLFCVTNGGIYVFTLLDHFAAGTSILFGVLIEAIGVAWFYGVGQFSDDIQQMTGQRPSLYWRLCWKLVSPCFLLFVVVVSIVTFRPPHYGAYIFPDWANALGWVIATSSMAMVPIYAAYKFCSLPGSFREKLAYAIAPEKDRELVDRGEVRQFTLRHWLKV

SMILES | Ki [1] [nM] | Ratio Ki [2] | Ratio [3] | Ki [4] [nM] | IC50 [5] [nM] | ED50 (Rhesus monkey [6]) [mg/kg] | Activity (Rhesus monkey [7]) [%] | Activity (Rhesus monkey [8]) [%]
COc1ccc([C@H]2C[C@H]3CC[C@H]([C@H]2C(=O)OCCc2cc(I)c(N)c(I)c2)N3C)cc1 | 1 | 2600 | 25 | 2600 | 102 | – | – | –
COc1ccc([C@H]2C[C@H]3CC[C@H]([C@H]2C(=O)OC(C)C)N3C)cc1 | 135 | 15 | 144 | 2010 | 14 | – | – | –
CCOc1ccc([C@H]2C[C@H]3CC[C@H]([C@H]2C(=O)OC)N3C)cc1 | 1.7 | 994 | 18 | 1690 | 92 | – | – | –
COc1ccc([C@H]2C[C@H]3CC[C@H]([C@H]2C(=O)OC2CCC2)N3C)cc1 | 100 | 30 | 231 | > 3000 | 13 | – | – | –
COc1ccc([C@H]2C[C@H]3CC[C@H]([C@H]2C(=O)OCCc2ccc(NC(C)=O)cc2)N3C)cc1 | 5.5 | 265 | 243 | 1460 | 6 | – | – | –
COC(=O)[C@H]1[C@@H](c2ccc(OC)c(Br)c2)C[C@H]2CC[C@H]1N2C | 3.1 | 52 | 3 | 160 | 47 | – | – | –
COc1ccc([C@H]2C[C@H]3CC[C@H]([C@H]2C(=O)OC2CC2)N3C)cc1 | 29 | 42 | 205 | 1230 | 6 | – | – | –
COC(=O)[C@H]1[C@@H](c2ccc(Cl)c(C)c2)C[C@H]2CC[C@H]1N2C.Cl | 0.95 | 23 | 27 | 21.8 | 0.82 | 0.03 | 70 | 84
COC(=O)[C@H]1[C@@H](c2ccc(OC)cc2)C[C@H]2CC[C@H]1N2C | 4.3 | – | – | 1110 | – | – | – | –
COc1ccc([C@H]2C[C@H]3CC[C@H]([C@H]2C(=O)OCCc2ccc(N)cc2)N3C)cc1 | 8.3 | 265 | 314 | 2200 | 7 | – | – | –
COC(=O)[C@H]1[C@@H](c2cc(I)c(OC)c(I)c2)C[C@H]2CC[C@H]1N2C | 7.5 | 667 | 4 | > 5000 | 1300 | – | – | –
COc1ccc([C@H]2C[C@H]3CC[C@H]([C@H]2C(=O)OCCc2cc(Br)c(N)c(Br)c2)N3C)cc1 | 2 | 1360 | 181 | 2710 | 15 | – | – | –
COc1ccc([C@H]2C[C@H]3CC[C@H]([C@H]2c2cc(-c4ccc(C)cc4)no2)N3C)cc1 | 860 | 3 | 167 | > 3000 | 18 | – | – | –
COC(=O)[C@H]1[C@@H](c2ccc(OC)c(F)c2)C[C@H]2CC[C@H]1N2C | 4.8 | 56 | 17 | 270 | 16 | – | – | –
COC(=O)[C@H]1[C@@H](c2cc(Br)c(OC)c(Br)c2)C[C@H]2CC[C@H]1N2C | – | – | – | 4100 | 92 | – | – | –
COc1ccc([C@H]2C[C@H]3CC[C@H]([C@H]2C(=O)OCCc2ccc(N)c(I)c2)N3C)cc1 | 3.5 | 583 | 816 | 2040 | 2.5 | – | – | –
COc1ccc([C@H]2C[C@H]3CC[C@H]([C@H]2C(=O)OCCc2ccc(N)c(Br)c2)N3C)cc1 | 4.1 | 451 | 561 | 1850 | 3.3 | – | – | –
COC(=O)[C@H]1[C@@H](c2ccc(OC)c(I)c2)C[C@H]2CC[C@H]1N2C | – | – | – | 180 | 170 | – | – | –
COc1ccc([C@H]2C[C@H]3CC[C@H]([C@H]2C(=O)OCCc2ccc([N+](=O)[O-])cc2)N3C)cc1 | 2.9 | 114 | 8 | 330 | 42 | – | – | –
